In article PMC9989852 (Food and chemical toxicology : an international journal …, 2022):
Values joined by “and” are separate entries in the source; they are usually repeats but may differ in a detail not shown here. Equal entries are not always repeated.

Key:
[1] = PFAS concentration in serum; assay type: in vivo, B6C3F1 mice; conditions: 5%, dermal, 28 days
How it was run: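 Serum came by cardiac puncture about 24 h after the final daily ear dose (25 μl/ear, acetone vehicle; female B6C3F1 mice). Samples underwent solid-phase extraction and LC/MS/MS. Short-chain analytes were quantified as linear isomer only; the legacy comparator was quantified as linear plus branched. Data are mean ± SE of 4–5 mice, one-way ANOVA with Dunnett's vs vehicle.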

spleen = test: Spleen phenotyping by flow cytometry after 28-day dermal exposure; assay type: in vivo, B6C3F1 mice; conditions: 28 days
How it was run: (§1)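 Female B6C3F1 mice (5/group) received 25 μl/ear daily to the dorsal ears in acetone. About 24 h after the last dose, tissues went into RPMI: both auricular dLNs, half spleen and one ear pinna. Single-cell suspensions were acquired on an LSR II, with populations gated per supplemental strategy and FMO gating controls. Results are mean ± SE, n=5, by one-way ANOVA.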

liver = test: Liver histopathology after 28-day dermal exposure; assay type: in vivo, B6C3F1 mice; conditions: 28 days, mice affected of 5
How it was run: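 Female B6C3F1 mice (5/group) received 25 μl/ear on the dorsal ear surfaces daily, with acetone as vehicle. Tissues were formalin-fixed about 24 h after the last dose: liver remainder, half spleen, right kidney and half ear pinna. Sections were paraffin-embedded, cut at 5 μm and stained with H&E. A veterinary pathologist read them per STP guideline and graded 1 (minimal) to 5 (severe) by extent.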

B6C3F1 mice = test: Organ weights and body weight after 28-day dermal exposure; assay type: in vivo; conditions: 28 days
ear pinna = test: Skin; assay type: in vivo, B6C3F1 mice; conditions: dermal, 28 days
How it was run: as §1

liver (caudate) = test: Liver gene expression; assay type: in vivo, B6C3F1 mice; conditions: dermal, 28 days
How it was run: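 Dosing was daily topical to both dorsal ears (25 μl/ear, acetone vehicle) in female B6C3F1 mice. Liver caudate lobe or half ear pinna was stored in RNAlater and homogenized in RLT buffer. RNA was isolated on RNeasy columns with DNase, and 1–2 μg was reverse-transcribed. TaqMan real-time PCR was read as 2−ΔΔCT vs vehicle, normalized to β-actin. Statistics: ANOVA/Dunnett's, or Kruskal-Wallis/Dunn's for unequal variance.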

O=C(O)C(F)(F)C(F)(F)C(F)(F)C(F)(F)F [PFPeA, perfluoropentanoic acid]
PFAS serum concentration vs vehicle [1]: significant increase
spleen NK cell frequency (spleen; 1.25%): increase
spleen MFI of CD86 on B-cells (spleen; 2.5%): increase
spleen MFI of MHCII on B-cells (spleen; 2.5%): increase
spleen NK cell frequency (spleen; 2.5%): increase
spleen number of CD4^+ T-cells (spleen; 2.5%): significant decrease
spleen number of CD11b + Ly6C− cells (spleen; 2.5%): significant decrease
spleen MFI of CD86 on B-cells (spleen; 5%): increase
spleen MFI of MHCII on B-cells (spleen; 5%): increase
spleen NK cell frequency (spleen; 5%): increase
Liver: Hypertrophy, centrilobular, hepatocyte, Mild (incidence) (liver; 1.25%): 0
Liver: Hypertrophy, centrilobular, hepatocyte, Minimal (incidence) (liver; 1.25%): 5/ 5 and 5
Liver: Hypertrophy, centrilobular, hepatocyte, Mild (incidence) (liver; 2.5%): 5/5 and 5
Liver: Hypertrophy, centrilobular, hepatocyte, Minimal (incidence) (liver; 2.5%): 0
Liver: Hypertrophy, centrilobular, hepatocyte, Mild (incidence) (liver; 5%): 5/5 and 5
Liver: Hypertrophy, centrilobular, hepatocyte, Minimal (incidence) (liver; 5%): 0
body weight or overt signs of toxicity (B6C3F1 mice; 1.25–5%): no changes
Liver weight (% body weight), increase vs vehicle-treated mice (B6C3F1 mice; 5%): 12%
Ear CD4^+ cell number (ear pinna; 1.25%): 2.55 ± 0.41 × 10^3
Ear CD4^+ frequency (ear pinna; 1.25%): 2.93 ± 0.23 %
Ear CD8^+ cell number (ear pinna; 1.25%): 1.38 ± 0.17 × 10^2
Ear CD8^+ frequency (ear pinna; 1.25%): 0.16 ± 0.02%
Ear CD45^+ cell number (ear pinna; 1.25%): 8.61 ± 1.11 × 10^4
Ear CD45^+ frequency (ear pinna; 1.25%): 8.16 ± 0.67%
Ear CD lib- F4/80+ DCs cell number (ear pinna; 1.25%): 17.60 ± 3.16 × 10^2
Ear CDllb + F4/80+ DCs cell number (ear pinna; 1.25%): 26.50 ± 4.08 × 10^2
Ear CDllb- F4/80+ DCs frequency (ear pinna; 1.25%): 2.10 ± 0.37%
Ear CDllb- F4/80-DCs cell number (ear pinna; 1.25%): 2.15 ± 0.38 × 10^3
Ear Dendritic Cells cell number (ear pinna; 1.25%): 6.78 ± 0.97 × 10^3
Ear Dendritic Cells frequency (ear pinna; 1.25%): 7.83 ± 0.37%
Ear Eosinophils cell number (ear pinna; 1.25%): 2.72 ± 0.51 × 10^3
Ear Eosinophils frequency (ear pinna; 1.25%): 3.13 ± 0.31%
Ear NK cell number (ear pinna; 1.25%): 5.64 ± 0.85 × 10^2
Ear NK frequency (ear pinna; 1.25%): 0.66 ± 0.06%
Ear Neutrophils cell number (ear pinna; 1.25%): 2.28 ± 0.53 × 10^2
Ear Neutrophils frequency (ear pinna; 1.25%): 0.27 ± 0.06%
Ear Total Cellularity (ear pinna; 1.25%): 1.05 ± 0.10 × 10^6
Ear CD4^+ cell number (ear pinna; 2.5%): 4.65 ± 0.67 × 10^3
Ear CD45^+ cell number (ear pinna; 2.5%): 10.30 ± 1.26 × 10^4
Ear CD45^+ frequency (ear pinna; 2.5%): 11.46 ± 1.03 %
Ear CD lib- F4/80+ DCs cell number (ear pinna; 2.5%): 17.80 ± 3.48 × 10^2
Ear CDllb + F4/80+ DCs frequency (ear pinna; 2.5%): 4.22 ± 0.51 %
Ear CDllb- F4/80+ DCs frequency (ear pinna; 2.5%): 1.73 ± 0.22%
Ear CDllb- F4/80-DCs cell number (ear pinna; 2.5%): 2.79 ± 0.54 × 10^3
Ear Dendritic Cells cell number (ear pinna; 2.5%): 9.44 ± 2.00 × 10^3
Ear NK cell number (ear pinna; 2.5%): 5.86 ± 0.63 × 10^2
Ear NK frequency (ear pinna; 2.5%): 0.57 ± 0.01%
Ear Neutrophils cell number (ear pinna; 2.5%): 3.16 ± 0.37 × 10^2
Ear Neutrophils frequency (ear pinna; 2.5%): 0.32 ± 0.05%
Ear Total Cellularity (ear pinna; 2.5%): 0.88 ± 0.04 × 10^6
Ear CD4^+ cell number (ear pinna; 5%): 10.80 ± 1.17 × 10^3
Ear CD4^+ frequency (ear pinna; 5%): 5.64 ± 0.27 %
Ear CD8^+ cell number (ear pinna; 5%): 8.33 ± 1.57 × 10^2
Ear CD8^+ frequency (ear pinna; 5%): 0.42 ± 0.04 %
Ear CD45^+ cell number (ear pinna; 5%): 19.40 ± 2.55 × 10^4
Ear CD45^+ frequency (ear pinna; 5%): 13.60 ± 0.97 %
Ear CD lib- F4/80+ DCs cell number (ear pinna; 5%): 45.60 ± 8.63 × 10^2
Ear CDllb + F4/80+ DCs cell number (ear pinna; 5%): 86.70 ± 10.20 × 10^2
Ear CDllb + F4/80+ DCs frequency (ear pinna; 5%): 4.51 ± 0.18 %
Ear CDllb- F4/80+ DCs frequency (ear pinna; 5%): 2.36 ± 0.35%
Ear CDllb- F4/80-DCs cell number (ear pinna; 5%): 6.19 ± 0.94 × 10^3
Ear CDllb- F4/80-DCs frequency (ear pinna; 5%): 3.16 ± 0.10 %
Ear Dendritic Cells cell number (ear pinna; 5%): 20.20 ± 2.65 × 10^3
Ear Dendritic Cells frequency (ear pinna; 5%): 10.42 ± 0.36 %
Ear Eosinophils cell number (ear pinna; 5%): 13.50 ± 2.05 × 10^3
Ear Eosinophils frequency (ear pinna; 5%): 7.35 ± 1.24 %
Ear NK cell number (ear pinna; 5%): 16.10 ± 4.27 × 10^2
Ear NK frequency (ear pinna; 5%): 0.80 ± 0.12%
Ear Neutrophils cell number (ear pinna; 5%): 21.60 ± 8.98 × 10^2
Ear Neutrophils frequency (ear pinna; 5%): 0.97 ± 0.31 %
Ear Total Cellularity (ear pinna; 5%): 1.41 ± 0.11 × 10^6
liver Pltp gene expression (liver (caudate); 2.5%): increase
liver Pparδ expression (liver (caudate); 2.5%): decreasing
liver Serpine1 gene expression, increase (liver (caudate); 2.5%): 8 fold
liver Acox1 gene expression (liver (caudate); 5%): increase
liver Cd36 gene expression, increase (liver (caudate); 5%): 6.5 fold
liver Ehhadh gene expression, increase (liver (caudate); 5%): 8.8 fold
liver Fabp1 gene expression (liver (caudate); 5%): increased
liver Pltp gene expression (liver (caudate); 5%): increase
liver Pparγ expression (liver (caudate); 5%): increasing
liver Pparδ expression (liver (caudate); 5%): decreasing
liver Serpine1 gene expression, increase (liver (caudate); 5%): 11.3 fold
